Compound activity deposited in PubChem by several laboratories.
Compounds with a hit are over-represented: about 4.4% of the library has one in this group of screens.
HTR2A ag: activates the mouse 5-HT2A serotonin receptor. P35363. CHO-K1 mHTR2A beta-arrestin complementation, luminescence; percent of 30 µM serotonin response. activation, % at 7.6 µM. hit rate 0.66% among 360,000. AID 624169;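 active means activation above a run cutoff, the mean activation of all tested compounds plus 3 SD, cut at about 14% in these data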;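 further: 0% = plate median of compound wells and 100% = 30 µM serotonin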
AI-2 QS modul: modulators of Vibrio harveyi AI-2 quorum sensing system; Vibrio harveyi JMH597 AI-2 luminescence/OD600 ratio, 9 h; stronger effect = lower value; strain lacks LuxN and CqsS sensors; 0 = neutral-control median; activity change, % at 7.5 µM; hit rate 0.4% among 300,000; in the data active means activity change below about -75%, passing the limit was not always enough;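 further: luminescence divided by OD600 gain over 9 h not by final OD600 alone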
MsrA act: activates bovine MsrA enzyme. purified bovine MsrA, absorbance read-out. AID 602163. activation, % at 10.6 µM. hit rate 0.3% among 360,000; in the data active means activation above about 7.5%;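 further: 0% = vehicle and 100% = reference activator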
MsrA inh: bovine MsrA inhibition; purified bovine MsrA, absorbance read-out; inhibition, % at 15.5 µM; hit rate 0.75% among 360,000; AID 651718; in the data active means inhibition above about 4.5%;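 further: 0% = vehicle wells with enzyme and 100% = reference inhibitor wells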
AHR activator: human AHR activation | P35869 | AHR-responsive luciferase reporter cells, luminescence | activation, % at 5 µM | hit rate 2.5% among 320,000; in the data active means activation above about 47%;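 further: 0% = vehicle wells and 100% = reference agonist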
Target sequence (P35869 whole entry, looked up): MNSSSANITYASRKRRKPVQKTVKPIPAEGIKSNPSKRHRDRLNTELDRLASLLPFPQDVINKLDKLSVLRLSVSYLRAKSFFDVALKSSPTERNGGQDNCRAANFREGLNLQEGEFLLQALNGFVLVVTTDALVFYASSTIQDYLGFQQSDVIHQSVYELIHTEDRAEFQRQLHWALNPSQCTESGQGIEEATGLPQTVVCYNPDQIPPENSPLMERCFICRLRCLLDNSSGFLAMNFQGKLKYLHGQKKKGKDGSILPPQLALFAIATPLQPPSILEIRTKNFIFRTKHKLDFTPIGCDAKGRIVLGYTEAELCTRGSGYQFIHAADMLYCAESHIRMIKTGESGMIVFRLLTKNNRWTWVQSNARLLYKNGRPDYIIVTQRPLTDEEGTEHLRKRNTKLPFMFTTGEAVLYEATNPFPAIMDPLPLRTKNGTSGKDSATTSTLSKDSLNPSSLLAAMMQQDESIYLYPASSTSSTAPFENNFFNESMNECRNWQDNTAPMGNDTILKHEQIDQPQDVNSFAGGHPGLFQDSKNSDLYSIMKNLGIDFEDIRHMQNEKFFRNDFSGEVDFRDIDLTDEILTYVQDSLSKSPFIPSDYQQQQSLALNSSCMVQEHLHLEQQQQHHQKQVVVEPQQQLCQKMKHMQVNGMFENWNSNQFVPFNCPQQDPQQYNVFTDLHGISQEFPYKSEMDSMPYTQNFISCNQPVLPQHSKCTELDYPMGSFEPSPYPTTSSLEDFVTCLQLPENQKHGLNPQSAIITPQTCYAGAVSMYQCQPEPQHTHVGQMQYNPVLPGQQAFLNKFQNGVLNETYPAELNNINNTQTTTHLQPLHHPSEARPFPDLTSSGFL
Tb MetRS inh: Trypanosoma brucei MetRS inhibition | purified T. brucei MetRS, ATP depletion, Kinase-Glo luminescence | inhibition, % at 11.9 µM | hit rate 0.4% among 360,000;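 active means inhibition above a per-plate cutoff of the control wells' mean inhibition plus 3 SD, cut at about 5.5% in these data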;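 further: 0% = DMSO wells median and 100% = median of wells with control inhibitor compound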
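technique = Kinase-Glo luminescence, ATP depletion format | system = purified MetRS (methionyl-tRNA synthetase) enzyme from Trypanosoma brucei | timing = 15 min preincubation, 2 h reaction, all 25 °C | evaluation = percent inhibition versus plate control medians | dosing = single dose, 11.9 µM final nominal, 0.9% final DMSO | also added = substrates ATP, L-methionine and bulk Escherichia coli tRNA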
MsrA act confirm: confirmation of bovine methionine sulfoxide reductase A activators | shares compounds with MsrA act | purified bovine MsrA, absorbance read-out | activation, % at 10.6 µM | hit rate 12% among 1,000; in the data active means activation above about 4%;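 further: enzyme coupled to thioredoxin and thioredoxin reductase with NADPH; 0% = vehicle wells and 100% = reference activator wells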
The depositor's hits bear a star; . = not tested or not shown; ! = a repeat was not active.

SMILES | HTR2A ag | AI-2 QS modul | MsrA act | MsrA inh | AHR activator | Tb MetRS inh | MsrA act confirm
O=C(NN=C1CCCC1)c1ccccc1O | -4.3 | 48.9 | -2.8 | 0.9 | 23.2 | -0.2 | .
O=C(COC(=O)c1cc(F)cc(F)c1)Nc1cccnc1Cl | 1.0 | 22.3 | 9.1* | -0.9 | 0.2 | -0.6 | -3.5
COCCn1c2nc(=O)n(-c3ccccc3)c(=O)c-2nc2ccccc21 | 2.7 | . | 26.5* | 1.1 | . | 0.1 | 8.7*
CCCCC(=O)Nc1nc2c(OC)cc([N+](=O)[O-])cc2s1 | -1.3 | -4.8 | -7.4 | -0.3 | 9.8 | -1.0 | .
CCCOc1ccc(-c2nc(=S)[nH][nH]2)cc1 | 2.9 | -84.5* | 9.2* | 1.5 | 8.4 | -0.4 | 3.1
COc1ccc(OC)c(Nc2nc(NCCCN(C)C)nc(N)c2[N+](=O)[O-])c1 | -0.8 | 2.1 | -2.1 | -1.3 | 38.3 | 0.0 | .
O=C(COC(=O)C1(c2ccc(Cl)cc2)CCCC1)Nc1ncc(C(F)(F)F)cc1Cl | -2.0 | 5.5 | 8.8* | -0.2 | 5.0 | 0.8 | 3.4
COC(=O)c1c(NC(=O)Cc2ccc(OC)c(S(=O)(=O)N3CCOCC3)c2)sc(C)c1C | 9.8 | 18.6 | -3.2 | -0.4 | 0.6 | 0.0 | .
CCOc1ccccc1NC(=O)Nc1ccc(Br)cn1 | -1.5 | 17.4 | -1.3 | -1.1 | 15.6 | 0.2 | .
CCOC(=O)C1CCCN(C/C=C/c2ccccc2[N+](=O)[O-])C1 (stereo not drawn) | -7.6 | 1.6 | 7.9* | -0.4 | 8.9 | -0.1 | -1.0
O=C(NCCc1ccc(Cl)cc1)C12CC3CC(CC(O)(C3)C1)C2 | -1.6 | 29.1 | 9.2* | -0.5 | 5.2 | 0.2 | -3.5
O=C(CSc1nc2cc(Cl)ccc2s1)c1cc2ccccc2o1 | 0.4 | 31.8 | 9.9* | 2.1 | 9.3 | -0.2 | -1.9
CCN(CC)c1ccc(C=Nc2ccccc2)c(O)c1 | -1.9 | 17.3 | -3.3 | 3.5 | 3.1 | -1.1 | .
CCc1nn(CC(=O)NCCCN2CCOCC2)c(=O)c2cc3cc(F)ccc3n12 | 0.7 | 8.3 | 7.9* | 0.9 | 3.0 | -0.4 | -0.8
Cc1cc(C)nc(/N=C(\N)Nc2ccc(S(=O)(=O)O)cc2)n1 | 0.1 | 27.7 | -4.7 | 2.3 | . | -1.0 | .
CCCN1C(=O)CC(Sc2ncccc2C(=O)O)C1=O (stereo not drawn) | -0.9 | -1.5 | -3.6 | 0.2 | 0.8 | -0.4 | .
O=c1ccsn1Cc1ccccc1 | 2.8 | 65.3 | 17.8* | 0.7 | 4.5 | -0.7 | 5.6*
CCCCOc1ccc(Cl)cc1Nc1nc(NCCO)nc(N2CCCC2)n1 | 3.5 | -2.0 | -2.1 | 0.5 | 9.8 | -0.2 | .
CS(=O)(=O)c1ccc2nc(NC(=O)c3cc([N+](=O)[O-])cc([N+](=O)[O-])c3)sc2c1 | 1.3 | 27.4 | 11.4* | -0.8 | 7.6 | 0.1 | -0.4
CC(=O)c1sc(Nc2nc3ccc(F)cc3s2)nc1C | -8.2 | -5.2 | 7.8* | -0.2 | 65.4* | 0.3 | -0.8
Cc1csc(SCC(=O)c2c(N)n(C)c(=O)n(C)c2=O)n1 | -1.7 | 16.4 | 9.7* | -0.1 | 2.6 | -0.2 | -1.7
COc1ccc(-c2cc(C(=O)N3CCCCC3)no2)cc1OC | 0.7 | 3.4 | -1.4 | 1.1 | 8.3 | -0.2 | .
O=C(COC(=O)Cc1ccccc1F)Nc1ccc2c(c1)OCCO2 | 1.4 | 17.0 | 11.4* | -0.7 | -1.0 | -0.7 | -1.9
O=C(C1CC(=O)N(c2ccc3c(c2)OCCO3)C1)N1CCN(c2ccccc2)CC1 (stereo not drawn) | -2.5 | 22.6 | 9.4* | -0.1 | -1.5 | -0.2 | 0.4
O=C(NCc1ccccc1)c1ccc2c(=O)n(CC3CCCO3)c(=S)[nH]c2c1 (stereo not drawn) | 0.4 | 10.3 | 12.8* | 0.9 | -2.5 | -0.1 | 3.1
SMILES | HTR2A ag | AI-2 QS modul | MsrA act | MsrA inh | AHR activator | Tb MetRS inh | MsrA act confirm
COC(=O)[C@]12C[C@H](CC(=O)NCCCN3CCCC3=O)C(=O)N(CCC3=CCCCC3)C1=C[C@H](C(C)(C)C)O[C@@H]2C | . | . | . | 1.1 | . | . | .
COc1ccc(NC(=O)C2CCCN(S(=O)(=O)c3ccc4c(c3)CCCN4C(C)=O)C2)cc1Cl (stereo not drawn) | -3.5 | 4.0 | 0.1 | -0.4 | 3.9 | 0.7 | .
COCCN(C(=O)CCC(=O)Nc1cc(C)on1)C(C(=O)NC(C)(C)C)c1cccc(OC)c1OC (stereo not drawn) | 3.5 | -4.0 | -1.3 | 0.3 | 3.7 | -0.8 | .
O=C(c1ccccc1[N+](=O)[O-])n1cnc2ccccc21 | 2.2 | 0.7 | -3.9 | 0.8 | 41.1 | -0.2 | .
Cc1ccc(C(=O)NCC(=O)N2CCN(c3ncccn3)CC2)s1 | 2.6 | 14.2 | 9.2* | -1.0 | 2.1 | -0.6 | -0.4
C/C(CC(=O)Nc1ccc(Cl)cc1Cl)=N\NC(=O)c1ccco1 | 6.5 | 5.9 | 8.4* | 0.0 | 6.6 | -0.7 | 0.2
CN(C)CCCn1c2c(c(SCC(=O)Nc3cccc4ccccc34)nc1=O)CCCC2 | -9.3 | 9.4 | 11.2* | -0.7 | 0.4 | -0.3 | 0.5
O=C(NCCc1ccc(Cl)cc1)C(=O)Nc1cc2c3c(c1)CC(=O)N3CCC2 | 7.0 | 10.3 | 16.7* | 0.1 | -2.0 | -0.4 | -1.9
O=C(CNC(=O)c1cccc(Br)c1)N/N=C/c1cn[nH]c1-c1ccccc1 | -5.9 | 13.4 | -3.1 | -0.6 | 31.5 | 0.2 | .
COC(=O)COc1cc(OCC(=O)OC)c2c(-c3ccccc3)cc(=O)oc2c1 | 5.6 | 4.7 | -3.4 | -0.7 | -1.1 | 0.0 | .
CCN1CCN(Cc2ccc(NC(=O)c3ccc(C)c(NC(=O)C[C@@H]4NC(=O)[C@H](Cc5ccccc5)NC4=O)c3)cc2C(F)(F)F)CC1 | -4.1 | 7.7 | 7.7*! | 0.7 | 1.8 | -0.1 | -3.2
Cc1cccc(NC(=O)NC(=O)c2ccccc2)n1 | -3.0 | 3.4 | 8.1* | 0.1 | 7.3 | -0.7 | 0.8
O=C(Nc1ccc(Oc2ccc(Br)cc2)cc1)C1=CC=CN2CCS(=O)(=O)N=C12 | 3.0 | . | -2.0 | -0.2 | 2.4 | -0.2 | .
O=C1C(=O)c2c(ccc3ccccc23)-c2ccccc21 | 1.2 | . | 11.6* | -0.4 | . | 0.2 | 8.2*
COc1ccc(OC)c2nc3c(C(=O)NCCN(C)C)cccc3nc12 | -2.9 | . | 20.6* | -0.1 | . | -0.1 | 11.7*
CC1(C)Oc2nc3ccccc3n2/C1=C\C#N | 2.5 | 29.1 | 8.0* | 0.2 | -0.2 | 0.3 | -1.8
CN(C)c1cc(Nc2ccc(O)cc2)c([N+](=O)[O-])c2nonc12 | -3.4 | 18.5 | -2.7 | 1.1 | 15.7 | 0.2 | .
COCC(=O)Nc1cccc2ccccc12 | 1.3 | 12.3 | 10.9* | 2.5 | 15.4 | -0.7 | -0.8
CCC(=O)N(CCc1ccccc1)Cc1cc2cccc(C)c2[nH]c1=O | -0.3 | -3.1 | -1.2 | 1.0 | 41.8 | -0.2 | .
